m5-HT2A agonist = mouse HTR2A agonism via beta-arrestin recruitment. P35363. CHO-K1 mHTR2A beta-arrestin complementation, luminescence; percent of 30 µM serotonin response. activation, % at 7.6 µM. hit rate 0.66% among 360,000. AID 624169;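 active means activation above a run cutoff, the mean activation of all tested compounds plus 3 SD, cut at about 14% in these data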;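 further: 0% = plate median of compound wells and 100% = 30 µM serotonin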
T cell modulator = modulates CD8 T cell binding to vesicles; 2C CD8+ T cell-vesicle binding, flow cytometry; stronger effect = lower value; response (vesicle binding), % at 7 µM; hit rate 0.068% among 330,000;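 active means response, share of CD8 T cells binding vesicles, and their 90th percentile fluorescence all below set limits, cut at about 80% in these data, passing the limit was not always enough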;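 further: values below 100% mean blocked vesicle binding to the CD8+ T cells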
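Assay system: 2C TCR transgenic mouse naive CD8+ T cells, MACS-purified | Read-out: CD8+ gate FL2 mean fluorescence as % of same-row positive control | Signal: High-throughput flow cytometry with anti-B7-1 and anti-CD8 staining | Timing: Binding step 1.5 h, 37 °C, antibody labelling 20 min, ice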
PP1 counter = PP1-alpha (human) inhibition in PP5 counter-screen | purified PP1alpha, OMFP fluorescence | inhibition, % at 6.7 µM | hit rate 0.9% among 320,000;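 active means inhibition above the mean inhibition of all tested compounds plus 3 SD, computed separately for each screening campaign, cut at about 15% in these data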
Target sequence (P62136 whole entry, looked up): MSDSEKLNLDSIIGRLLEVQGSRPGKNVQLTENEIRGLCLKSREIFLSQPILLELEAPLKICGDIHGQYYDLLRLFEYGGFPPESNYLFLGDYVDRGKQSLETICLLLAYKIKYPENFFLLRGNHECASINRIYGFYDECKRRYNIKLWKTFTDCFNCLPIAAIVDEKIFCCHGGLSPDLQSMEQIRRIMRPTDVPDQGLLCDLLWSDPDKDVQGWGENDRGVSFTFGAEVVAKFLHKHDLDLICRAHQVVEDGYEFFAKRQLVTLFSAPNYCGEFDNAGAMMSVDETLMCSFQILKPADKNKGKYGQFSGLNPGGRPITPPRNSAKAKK
JMJD2C inh = human JMJD2C demethylase inhibition; Q9H3R0; GST-JMJD2C(1-420) H3K9me3 demethylation, DELFIA europium; inhibition, % at 2.35 µM; hit rate 0.069% among 330,000; AID 2099;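 active means more than half of a compound's replicate wells show inhibition beyond 50%, single wells judged on their own value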;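 further: signal counts dimethyl H3K9 product captured on neutravidin plate; 0% = median of DMSO wells and 100% = 0.3 times that DMSO median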
PP5 primary = PP5 (human) phosphatase inhibition; hit rate 0.18% among 320,000; purified PP5c, OMFP substrate fluorescence; P53041; inhibition, % at 6.7 µM; AID 1987;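 active means inhibition above the campaign's mean inhibition across all tested compounds plus 3 SD, cut at about 9.5% in these data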;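 further: 0% = DMSO only and 100% = 100 µM cantharidin control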
* marks the source's active call; other numbers are inactive results. An excerpt weighted towards active compounds, which were near 1.7% of everything screened.

Screening CN(C)CCCNC(=O)c1ccc(-c2cc3nc(NCc4cccnc4)n(C)c(=O)c3s2)cc1 returned m5-HT2A agonist -5.
`CC1CCc2c(sc(NC(=O)Cn3nc(C(F)(F)F)c4c3CCCCC4)c2C#N)C1` (configuration not stated) gave m5-HT2A agonist -1, T cell modulator 0.0*, PP1 counter 5, JMJD2C inh 4 and PP5 primary 2.
For COCCN(CCOC)S(=O)(=O)c1ccc(C(=O)Nc2nnc(C)o2)cc1 the results were m5-HT2A agonist 0, T cell modulator 163, PP1 counter 2, JMJD2C inh 12 and PP5 primary 0.
`COc1ccc(/C=N/NC(=O)c2nn(-c3ccc(Cl)cc3)c(=O)c3c(N)scc23)cc1` gave m5-HT2A agonist -2, T cell modulator 267, PP1 counter 17*, JMJD2C inh 10 and PP5 primary 2.
For Cc1ccc(S(=O)(=O)CCC(=O)OCC(=O)c2c(N)n(CC(C)C)c(=O)n(C)c2=O)cc1 the results were m5-HT2A agonist 3, T cell modulator 342, PP1 counter -4, JMJD2C inh 9 and PP5 primary -1.
`CNC(=O)c1cc(-c2ccc(Cl)cc2)n(-c2ccccc2)n1` gave m5-HT2A agonist -1, T cell modulator 284, PP1 counter -2, JMJD2C inh 3 and PP5 primary 3.
For S=C(c1cn(CCOc2cccc3ccccc23)c2ccccc12)N1CCCC1 the results were m5-HT2A agonist 1, T cell modulator 336, PP1 counter 24*, JMJD2C inh -8 and PP5 primary 2.
`O=C(Nc1cccnc1)c1cc(S(=O)(=O)N2CCCCC2)c(Cl)cc1Cl` gave m5-HT2A agonist 1, T cell modulator 206, PP1 counter 1, JMJD2C inh -1 and PP5 primary 1.
Cc1nc(CNC(=O)C2CCC(=O)N(CCc3ccc(Cl)cc3)C2)sc1C (configuration not stated) was read as m5-HT2A agonist 1, T cell modulator 47*, PP1 counter -7, JMJD2C inh -2 and PP5 primary 1.
Screening COCCn1c(C)cc(C(=O)CN2C(=O)NC3(CCCCCCC3)C2=O)c1C returned m5-HT2A agonist 1, T cell modulator 0.0*, PP1 counter 0, JMJD2C inh -10 and PP5 primary -2.
For c1ccc(COc2ccc(OCCN3CCCCC3)cc2)cc1 the results were m5-HT2A agonist -1, T cell modulator 81*, PP1 counter -2, JMJD2C inh 3 and PP5 primary 1.
For CSCc1nnc(NC(=O)c2ccc(S(=O)(=O)N(CC(C)C)CC(C)C)cc2)o1 the results were JMJD2C inh 18.
Screening Cc1cc(Cl)c(OCCCSc2nc(C)cc(=O)[nH]2)c(Br)c1 returned m5-HT2A agonist 1, T cell modulator 74*, PP1 counter 10, JMJD2C inh 0 and PP5 primary 6.
CN1CCN(Cc2cc(COCc3ccccc3)c3cccnc3c2O)CC1 was read as m5-HT2A agonist -7, T cell modulator 687, PP1 counter 22*, JMJD2C inh 27 and PP5 primary -1.
Screening CCCCC1=CC2=C(c3ccco3)C(=O)C(C)(OC(=O)c3ccc(OC)cc3)C(=O)C2=CN1Cc1ccccc1 (configuration not stated) returned m5-HT2A agonist 4, T cell modulator 274, PP1 counter 13, JMJD2C inh 0 and PP5 primary 0.
For CN(C(=O)COC(=O)c1cccc(NS(=O)(=O)c2ccc(F)c(F)c2)c1)C1CCS(=O)(=O)C1 (configuration not stated) the results were m5-HT2A agonist 4, T cell modulator 19*, PP1 counter -7, JMJD2C inh 1 and PP5 primary 1.
Screening CCCc1nn(C)c(C(=O)Nc2ccccc2)c1Cl returned m5-HT2A agonist -4, T cell modulator 327, PP1 counter 2, JMJD2C inh -6 and PP5 primary 2.
`Cc1ccc(S(=O)(=O)Nc2ccccc2C=Nc2cccc(C)c2C)cc1` gave m5-HT2A agonist 1, T cell modulator 0.0*, PP1 counter -2, JMJD2C inh -4 and PP5 primary -3.
For O=[N+]([O-])c1ccc(/C=[N+](\[O-])[C@@H]2CCCC[C@@H]2/[N+]([O-])=C/c2ccc([N+](=O)[O-])o2)o1 the results were m5-HT2A agonist 4, T cell modulator 91, PP1 counter 1, JMJD2C inh 89* and PP5 primary 1.
For Cc1ccc(OCC(=O)OCC(=O)NC2CC2)cc1C the results were m5-HT2A agonist -1, T cell modulator 353, PP1 counter 0, JMJD2C inh -4 and PP5 primary 2.
For COC(=O)c1ccc2c(c1)C(C)(C)C(/C=C/c1ccc(O)cc1)=[N+]2C the results were m5-HT2A agonist -5, T cell modulator 437, PP1 counter 17*, JMJD2C inh 3 and PP5 primary 7.
Screening O=C1ON=C(c2ccc([N+](=O)[O-])cc2)/C1=C/c1ccccc1O returned m5-HT2A agonist -2, T cell modulator 167 and JMJD2C inh 5.
Screening CCN1/C(=C/C=C/c2oc3ccc4ccccc4c3[n+]2CC)Oc2ccc3ccccc3c21 returned T cell modulator inactive, PP1 counter 49*, JMJD2C inh -26 and PP5 primary -1.
`COc1ccc2cc(C(C)C(=O)O)ccc2c1` (configuration not stated) gave m5-HT2A agonist 5, T cell modulator 510, PP1 counter -3 and PP5 primary -1.
For CCOC(=O)C1=C(Cn2cnc3ccccc32)NC(=O)NC1c1cc(C)ccc1C (configuration not stated) the results were m5-HT2A agonist 59*, T cell modulator 330, PP1 counter 4, JMJD2C inh -5 and PP5 primary 2.
`Cn1c(=O)c(C(=O)COC(=O)c2cc(-c3ccco3)nc3ccccc23)c(N)n(Cc2ccccc2)c1=O` gave T cell modulator 293, PP1 counter 19*, JMJD2C inh 23 and PP5 primary 1.
`Cc1nc(NC(=O)COC(=O)c2ccc(CO)cc2)c(Cl)cc1Cl` gave m5-HT2A agonist 4, T cell modulator 375 and JMJD2C inh -3.
COc1cccc(C(=O)N2CCC[C@H]2C(=O)N2CCC[C@H]2C(=O)NCc2ccccn2)c1 was read as m5-HT2A agonist 2.
CC(Oc1ccc2c(c1)c1ccnc3c4ccccc4c(=O)n2c13)C(=O)NCCN1CCOCC1 (configuration not stated) was read as m5-HT2A agonist 1, T cell modulator 225, PP1 counter 1, JMJD2C inh -3 and PP5 primary 1.
For COc1cc(C(=O)NCC(c2cccs2)N2CCOCC2)cc(Br)c1OCc1ccccc1 (configuration not stated) the results were m5-HT2A agonist -16, T cell modulator 428 and JMJD2C inh 2.
O=C(CNC(=O)c1ccc(Br)o1)NNC(=O)c1cccc(Cl)c1 was read as m5-HT2A agonist 3, T cell modulator 379, PP1 counter -3, JMJD2C inh -29 and PP5 primary 1.
Cc1cc(C)c2[nH]c(=O)c(CN(Cc3cccs3)C(=S)NCc3ccco3)cc2c1 was read as m5-HT2A agonist -1, T cell modulator 150, PP1 counter 16*, JMJD2C inh -18 and PP5 primary 2.
